Compound activity deposited in PubChem BioAssay by several laboratories.
Only some compounds are listed: those with a hit (about 2.3% of all), similar ones and a draw of the others.
CRFR2-BP antag – CRF-BP/CRF-R2 complex antagonism. actives 0.59% (n = 350,000). HEK293 CRF-R2/CRF-BP, CRF-induced calcium fluorescence. inhibition, % at 11.8 µM. AID 588475;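 active = inhibition of the ligand-induced calcium signal above about 50% at the single tested concentration, limit read from the data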
TPT1 inhibitor – blocks Candida albicans tRNA 2'-phosphotransferase; recombinant caTPT1, FP RNA substrate dephosphorylation; inhibition, % at 5 µM; actives 0.81% (n = 300,000); AID 1962;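 active = inhibition above the mean of all tested compounds plus 3 SD, set per screening campaign, cut at about 24% in these data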;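 also: plate controls were DMSO alone for no effect and ferristatin control at 100 nM for full effect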
CRFBP-R2 agonist – CRF-BP/CRF-R2 complex agonism; HEK293 CRF-R2/CRF-BP, calcium dye fluorescence (FLIPR); percent of saturating CRF peptide response; activation, % at 13.2 µM; actives 0.46% (n = 350,000);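 active = activation of at least 50%, plus an integration ratio under a set limit after plate pattern correction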;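 also: plate controls were neutral control wells without compound for no effect and CRF at EC100 for full effect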
CSN inh – blocks human CSN-mediated cullin deneddylation | actives 0.38% (n = 360,000) | inhibition, % at 12.5 µM | AID 651999 | Q92905 | Purified CSN, SCF-Nedd8-OG deneddylation, fluorescence polarization;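 active = pattern-corrected inhibition above about 35%, with an unprinted fluorescence ratio check between 0.5 and 1.5, limit read from the data, passing the limit was not always enough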;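 also: 0% = enzyme with substrate and 100% = substrate without enzyme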
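Material: purified human Csn5 enzyme expressed in HEK293T cells / Medium: Tris buffer pH 7.5, NaCl, DTT, Tween-20, trehalose, ovalbumin / Compound dosing: 12.5 µM single point / Schedule: 90 min incubation of compound, enzyme and substrate at room temperature / Signal: fluorescence polarization of the substrate / Control set: no-enzyme wells high, enzyme-with-substrate wells low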
Rpn11 block – inhibitors of human proteasome Rpn11; AID 588493; actives 0.59% (n = 360,000); O00487; human 26S proteasome, Ub4-pepOG fluorescence polarization; 20S core pre-blocked with epoxomicin; calls only at 20 µM;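 active = inhibition at 20 µM, scaled to each plate's controls, above about 33%, limit read from the data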
HNF4A DNA FP – change in binding of human HNF4 alpha to DNA; HNF4a-FITC DNA binding, fluorescence polarization, 1 h; activity change, % at 10 µM; actives 0.3% (n = 360,000); in the data active = activity change above about 30%, passing the limit was not always enough
Rpn11 confirm – confirmation of human proteasome Rpn11 inhibitors; shares compounds with Rpn11 block; purified human 26S proteasome, Ub4-pepOG fluorescence polarization; proteasome pretreated with epoxomicin; inhibition, % at 20 µM; actives 29% (n = 1,900)
MMP-2 counter – counter-screen for RPN11 inhibitors: inhibition of human MMP-2. shares compounds with Rpn11 block. recombinant MMP-2, FRET peptide cleavage fluorescence. inhibition, % at 20 µM. actives 4% (n = 1,900). AID 602330;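 also: human MMP-2 activated beforehand with APMA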
Target sequence (P08253 whole entry, looked up): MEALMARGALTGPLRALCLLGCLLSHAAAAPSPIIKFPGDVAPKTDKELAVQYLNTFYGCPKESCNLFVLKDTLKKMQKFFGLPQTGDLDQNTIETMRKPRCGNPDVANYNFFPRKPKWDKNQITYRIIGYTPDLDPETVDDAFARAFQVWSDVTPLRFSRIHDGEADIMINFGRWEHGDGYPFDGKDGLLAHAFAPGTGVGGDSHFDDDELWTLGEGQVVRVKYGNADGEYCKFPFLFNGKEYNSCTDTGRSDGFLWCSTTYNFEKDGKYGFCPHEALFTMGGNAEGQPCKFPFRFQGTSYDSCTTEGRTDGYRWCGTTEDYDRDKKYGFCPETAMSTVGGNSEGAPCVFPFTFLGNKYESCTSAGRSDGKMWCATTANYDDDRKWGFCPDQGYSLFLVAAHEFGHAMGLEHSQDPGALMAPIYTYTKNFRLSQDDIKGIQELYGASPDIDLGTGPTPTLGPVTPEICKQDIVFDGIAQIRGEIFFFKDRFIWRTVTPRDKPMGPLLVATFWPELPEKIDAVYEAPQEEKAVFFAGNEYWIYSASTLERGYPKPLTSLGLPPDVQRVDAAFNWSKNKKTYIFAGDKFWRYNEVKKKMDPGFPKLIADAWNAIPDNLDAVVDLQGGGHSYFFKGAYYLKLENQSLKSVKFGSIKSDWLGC
Thrombin inh – counter-screen for RPN11 inhibitors: inhibition of bovine thrombin; bovine thrombin cleavage of Ub4-pepOG, fluorescence polarization; AID 602333; inhibition, % at 20 µM; actives 13% (n = 1,900); shares compounds with Rpn11 block;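 active = mean inhibition at least 40% at 20 µM, or signal 3 deviations below plate average, so some actives read negative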;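 also: plate controls were thrombin with DMSO for no effect and buffer wells lacking thrombin for full effect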
* = called active by the depositor; i = inactive; / = not tested or not shown; + = active, no number. Rule as the data show it, unless noted: active = inhibition above about 40%; inactive = the rest.

SMILES	CRFR2-BP antag	TPT1 inhibitor	CRFBP-R2 agonist	CSN inh	Rpn11 block	HNF4A DNA FP	Rpn11 confirm	MMP-2 counter	Thrombin inh
COc1ccc(C(=O)N2CCN(c3nc4ccccc4o3)CC2)cc1OC	-21	2	5	7	i	2	/	/	/
CC1CCN(C(=O)CSc2nnc(-c3ccncc3)n2C)CC1	13	-2	2	1	i	-1	/	/	/
Cn1c(N/N=C/c2ccccc2)nc2sc3c(c2c1=O)CCC3	6	2	-2	-2	+	28	-8	7	-7
CC(C)(C)c1nc2ccccc2c2nnc(SCC(=O)Nc3nccs3)n12	-2	2	2	1	i	1	/	/	/
NCCCC[C@@H]1NC(=O)c2cc([N+](=O)[O-])cc(I)c2SC[C@@H](C(N)=O)NC(=O)[C@H](Cc2ccc(O)cc2)NC1=O	4	0	-1	7	+	-4	11	-4	-44
COc1cc2ccc(C(C)=NNC(N)=S)cc2cc1OC	4	/	-1	-2	+	-1	-10	3	-13
CO/N=C/CC(=O)c1ccc([N+](=O)[O-])c(CS(=O)(=O)c2ccc(Cl)cc2)c1	2	-4	-2	3	i	1	/	/	/
CCN(CCCNC(=O)CCNC(=O)Cn1ccc2ccccc2c1=O)c1ccccc1	-14	/	0	-6	i	1	/	/	/
O=C(CN1C(=O)c2ccccc2S1(=O)=O)NCCSc1ccccc1	7	-1	0	5	+	-2	-7	-26	-19
Cc1ccc(S(=O)(=O)c2c(N)n(NC(=O)c3ccco3)c3nc4ccccc4nc23)cc1	-16	4	0	8	+	29	5	-45	-3
COc1cccc(/C=N/NC(=O)c2cc3cc([N+](=O)[O-])ccc3s2)c1O	5	12	0	120	+	60	34	-23	-19
CC(=O)C[C@H]1c2ccccc2S(=O)(=O)N1C1CCCCC1	4	2	-5	3	i	-4	/	/	/
COc1ccc(N/C=C/C(=O)C(F)(F)F)cc1	-26	1	2	-13	i	-1	/	/	/
CCCc1c(C)[nH]c2ccc(C(=O)O)cc2c1=S	5	/	-7	48*	+	-68	74*	11	-8
CC1CCCC(NC(=O)CCS(=O)(=O)c2cc3c(cc2Cl)NC(=O)CO3)C1C (stereo unspecified)	-2	-5	-3	4	+	-3	-11	-7	-16
O=C1OC(c2ccc(F)cc2)=C/C1=C\c1ccc(O)cc1	-1	0	0	-2	i	-2	/	/	/
Cc1ccccc1NC(=O)OCCN1CCN(Cc2ccccc2)CCC1=O	1	3	-1	0	i	-4	/	/	/
Cc1c(Cl)cccc1NC(=O)CCC(=O)NNC(=O)c1ccco1	17	-1	-1	1	i	0	/	/	/
FC(F)Oc1ccc(NC(=S)NNc2ccnc3cc(Cl)ccc23)cc1	-23	3	0	11	+	39	84*	39	+
O=C(Nc1ccc(Cl)cn1)c1cccc(S(=O)(=O)N2CCCCC2)c1	0	/	1	3	i	-2	/	/	/
O=C(N/N=C/c1ccc(Br)cc1)c1ccc(NC(=O)c2ccccc2)cc1	-4	/	-1	-2	+	31	-1	-24	-10
COc1ccc(CC(=O)NC2CCN(Cc3nnnn3C(C)(C)C)CC2)cc1OC	14	1	-1	3	i	-1	/	/	/
COc1cccc(CN(C)C(=O)c2cccc(S(=O)(=O)N3CCN(c4ccc(F)cc4)CC3)c2)c1OC	8	-2	2	-4	i	5	/	/	/
O=C(NN1C(=O)/C(=C/c2cccs2)SC1=S)c1cccnc1	13	3	-1	3	+	4	2	-9	-8
COc1ccc(C2C(C#N)=C(N)Oc3cc(C)n(Cc4ccco4)c(=O)c32)cc1 (stereo unspecified)	24	7	18	13	+	-5	23	-23	6
SMILES	CRFR2-BP antag	TPT1 inhibitor	CRFBP-R2 agonist	CSN inh	Rpn11 block	HNF4A DNA FP	Rpn11 confirm	MMP-2 counter	Thrombin inh
COc1ccc(CCNC(=O)CS(=O)Cc2nc(-c3cccs3)oc2C)cc1OC (stereo unspecified)	2	3	2	-4	+	2	12	-6	13
O=c1[nH]c2ccccc2nc1NCCN1CCOCC1	11	1	-3	1	+	2	-13	-17	-4
O=C(Nc1ccn(Cc2c(F)c(F)cc(F)c2F)n1)c1cccc(Cn2cc([N+](=O)[O-])cn2)c1	-9	0	-2	4	i	2	/	/	/
O=C(CN1CCN(C(=O)c2cccs2)CC1)Nc1ccc(Br)cc1	-13	2	1	-3	i	2	/	/	/
O=C(NCCS(=O)(=O)c1ccc(Br)cc1)c1ccc(Cl)cc1Cl	-1	-4	-2	7	i	-1	/	/	/
O=C(Nc1ccc2oc(-c3ccncc3)nc2c1)c1ccc(Br)o1	11	-3	0	6	+	1	-13	8	-24
Cc1cccc(CNC(=O)c2ccccc2N)c1	2	0	-1	2	+	26	-7	-5	-7
CCOC1=C/C(=C/c2c(N)n3nc(CC(=O)N4CCCC4)sc3nc2=O)C=CC1=O	-43	8	21	20	+	13	35	23	38
CCc1nnc(NC(=O)CSc2nnc3nc(C)cc(C)n23)s1	-1	-1	2	4	i	6	/	/	/
Cc1ccc(NC(=O)c2nc(S(=O)(=O)Cc3ccccc3)ncc2Cl)cc1	44	-1	1	-3	i	-5	/	/	/
Cc1cc(C)c(C#N)c(SCCN2CCCCC2)n1	-3	/	3	4	i	0	/	/	/
CC(=O)c1cccc(NS(=O)(=O)N(C)C)c1	-35	1	1	0	+	50*	-2	-4	-7
